Measured values published in ChEMBL document CHEMBL1124745, “Acyclic purine phosphonate analogues as antiviral agents. Synthesis and structure-activity relationships” (J Med Chem, 1990).
In brackets after ≈: the same amount, converted by molar mass.

Key:
[1] = Evaluated for the dissociation constant; type: ADME; conditions: read-out: pKa2
Human alphaherpesvirus 2 [2] = experiment: Evaluated for the antiviral activity against Herpes simplex virus type 2 (HSV-2) strain G by the plaque reduction assay; type: functional; conditions: read-out: ID50 (the source's name)
How it was run: (§1)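 Plaque reduction in Vero cells: about 50 PFU HSV per well adsorbed 1 h with intermittent shaking. Inoculum removed; 10% EMEM with 2-fold drug dilutions added in triplicate, with no-drug virus controls. 48 h at 37 °C, 5% CO2, then Giemsa stain and plaque count. ID50 is the concentration giving 50% plaque reduction versus control.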

Vero = experiment: Evaluated for the antiviral activity against Vero cells by proliferation assays (in uninfected cells); type: functional; conditions: Chlorocebus sabaeus, read-out: ID50 (the source's name)
How it was run: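 Cell proliferation assay in uninfected Vero cells; ID50 in µg/mL.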

Human alphaherpesvirus 1 [3] = experiment: Evaluated for the antiviral activity against Herpes simplex virus type 1 (HSV-1) strain BWS by the plaque reduction assay; type: functional; conditions: read-out: ID50 (the source's name); how it was run: as §1
guanylate kinase = experiment: Evaluated for the kinetic parameter Km, with bovine brain guanylate kinase.; type: ADME, Bos taurus; conditions: cattle
CCRF-CEM [4] = experiment: Evaluated for the anticellular activity against CEM cells; type: functional; conditions: Homo sapiens, read-out: ID50 (the source's name)
How it was run: (§2)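 CEM cells, uninfected; cell count by dye exclusion; ID50 in µg/mL.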

[5] = test system: Human immunodeficiency virus 1; experiment: Evaluated for the antiretroviral activity against Human immunodeficiency virus type 1; type: functional; conditions: read-out: ID50 (the source's name)
How it was run: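 CEM-F cells infected with about 30 TCID50 of HIV (LAV strain) for 45 min at 37 °C. Compound added at various concentrations, then 8-day incubation. p24 gag protein in culture supernatant measured by enzyme-capture ELISA. ID50 (µg/mL) is the dose inhibiting 50% of virus expression.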

Human alphaherpesvirus 1 [6] = experiment: (§3) Evaluated for the antiviral activity against Herpes simplex virus type 1 (HSV-1).; type: organism-based; conditions: read-out: ID50 (the source's name); how it was run: as §1
[7] = test system: Rauscher murine leukemia virus; experiment: Evaluated for the antiretroviral activity against Rauscher murine leukemia virus (R-MuLV); type: functional; conditions: read-out: ID50 (the source's name)
How it was run: (§4)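 Rauscher murine leukemia virus tested by UV-XC plaque assay; ID50 in µg/mL.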

Human betaherpesvirus 5 [8] = experiment: Evaluated for the antiviral activity against Human cytomegalovirus (HCMV) strain AD-169 by the plaque reduction assay; type: functional; conditions: read-out: ID50 (the source's name)
How it was run: (§5)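 HCMV AD169 grown and titered at 37 °C in MRC-5 human embryonic lung diploid cells. Plaque reduction assay in MRC-5 with 2-fold drug dilutions in triplicate and no-drug virus controls. ID50 is the concentration reducing plaques by 50% versus control.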

[9] = Evaluated for the rate of phosphorylation with bovine brain guanylate kinase.; type: ADME, Bos taurus; conditions: cattle
CCRF-CEM [10] = experiment: Evaluated for the anticellular activity against CEM cells by dye-exclusion method; type: functional; conditions: Homo sapiens, read-out: ID50 (the source's name); how it was run: as §2
Bos taurus = species: Bos taurus; experiment: Evaluated for the rate of phosphorylation with bovine brain guanylate kinase; type: ADME; conditions: cattle, in vivo
Human betaherpesvirus 5 [11] = experiment: Evaluated for the antiviral activity against Human cytomegalovirus (HCMV) with strain AD-169 by the plaque reduction assay; type: functional; conditions: read-out: ID50 (the source's name); how it was run: as §5
Human alphaherpesvirus 2 [12] = experiment: Evaluated for the antiviral activity against Herpes simplex virus type 2 (HSV-2) with strain G by the plaque reduction assay; type: functional; conditions: read-out: ID50 (the source's name); how it was run: as §1
Human alphaherpesvirus 1 [13] = experiment: as §3; type: functional; conditions: read-out: ID50 (the source's name); how it was run: as §1
[14] = test system: Rauscher murine leukemia virus; experiment: Evaluated for the antiretroviral activity against Rauscher-murine leukemia virus (R-MuLV); type: functional; conditions: read-out: ID50 (the source's name); how it was run: as §4
[15] = Evaluated for the second dissociation constant; type: ADME; conditions: read-out: pKa2

Row | SMILES | pKa [1] | IC50 (Human alphaherpesvirus 2 [2]) [µg/mL] | IC50 (Vero) [µg/mL] | IC50 (Human alphaherpesvirus 1 [3]) [µg/mL] | Km (guanylate kinase) [mM] | IC50 [5] [µg/mL] | further results
1 | Nc1nc(O)c2ncn(CCSCP(=O)(O)O)c2n1 | 6.59 | > 100 | 100 (≈ 328 µM) | > 100 | – | – | –
2 | Nc1nc(O)c2ncn(CCCOCP(=O)(O)O)c2n1 | – | > 100 | 76 (≈ 251 µM) | 65.5 (≈ 216 µM) | 4.7 | 7.8 (≈ 25.7 µM) | IC50 (CCRF-CEM [4]): > 100 µg/mL; IC50 (Human alphaherpesvirus 1 [6]): 65.5 µg/mL (≈ 216 µM); IC50 [7]: 0.04 µg/mL (≈ 0.132 µM); IC50 (Human betaherpesvirus 5 [8]): 6 µg/mL (≈ 19.8 µM); Relative Vmax [9]: 0.0024
3 | Nc1ncnc2c1ncn2CCCOCP(=O)(O)O | – | > 100 | 100 (≈ 348 µM) | > 100 | – | – | –
4 | Nc1nc2c(ncn2COCCO)c(=O)[nH]1 [ACYCLOVIR] | – | 2.4 (≈ 10.7 µM) | 100 (≈ 444 µM) | 0.5 (≈ 2.22 µM) | – | – | IC50 (Human betaherpesvirus 5 [8]): 38.4 µg/mL (≈ 171 µM)
5 | CC(COCP(=O)(O)O)n1cnc2c(O)nc(N)nc21 (stereo not drawn) | – | – | 60 (≈ 198 µM) | 2.92 (≈ 9.63 µM) | 3.9 | 8.4 (≈ 27.7 µM) | IC50 (CCRF-CEM [10]): > 100 µg/mL; Relative Vmax (Bos taurus): 0.073; IC50 (Human betaherpesvirus 5 [11]): 0.4 µg/mL (≈ 1.32 µM); IC50 (Human alphaherpesvirus 2 [12]): 3.29 µg/mL (≈ 10.9 µM); IC50 (Human alphaherpesvirus 1 [6]): 3 µg/mL (≈ 9.89 µM)
6 | Nc1ncnc2c1ncn2CCOCP(=O)(O)O [ADEFOVIR] | – | 9.4 (≈ 34.4 µM) | > 100 | 21 (≈ 76.9 µM) | – | 3 (≈ 11 µM) | IC50 (CCRF-CEM [10]): > 100 µg/mL; IC50 [7]: 0.05 µg/mL (≈ 0.183 µM); IC50 (Human betaherpesvirus 5 [8]): 0.93 µg/mL (≈ 3.4 µM)
7 | Nc1nc2c(ncn2COCCP(=O)(O)O)c(=O)[nH]1 | 6.76 | – | 100 (≈ 346 µM) | > 100 | – | – | IC50 (Human alphaherpesvirus 2 [12]): > 100 µg/mL; IC50 (Human alphaherpesvirus 1 [6]): > 145 µg/mL
8 | Nc1nc2c(ncn2CCOCP(=O)(O)O)c(=O)[nH]1 [GS-438] | 6.52 | 0.69 (≈ 2.39 µM) | 5 (≈ 17.3 µM) | 0.08 (≈ 0.277 µM) | 2.7 | > 10 | IC50 (Human alphaherpesvirus 1 [13]): 0.1 µg/mL (≈ 0.346 µM); IC50 (CCRF-CEM [4]): 10 µg/mL (≈ 34.6 µM); IC50 [14]: 0.001 µg/mL (≈ 0.00346 µM); IC50 (Human betaherpesvirus 5 [8]): 0.04 µg/mL (≈ 0.138 µM); Relative Vmax [9]: 0.11
9 | Cc1cn([C@H]2C[C@H](N=[N+]=[N-])[C@@H](CO)O2)c(=O)[nH]c1=O [ZIDOVUDINE] | – | – | – | – | – | 0.05 (≈ 0.187 µM) | IC50 (CCRF-CEM [10]): > 50 µg/mL; IC50 [7]: 0.001 µg/mL (≈ 0.00374 µM)
10 | Nc1nc2c(ncn2[C@@H]2O[C@H](COP(=O)(O)O)[C@H](O)[C@@H]2O)c(=O)[nH]1 [E626] | – | – | – | – | 3.3 | – | Relative Vmax [9]: 100
11 | Nc1nc(O)c2ncn(CCCCOCP(=O)(O)O)c2n1 | – | > 100 | 100 (≈ 315 µM) | > 100 | – | – | IC50 (Human alphaherpesvirus 1 [6]): > 145 µg/mL
12 | Nc1nc2c(ncn2[C@H]2C[C@H](O)[C@@H](COP(=O)(O)O)O2)c(=O)[nH]1 | – | – | – | – | 1.2 | – | Relative Vmax [9]: 14
13 | Cc1cn([C@H]2C[C@H](O)[C@@H](COP(=O)(O)O)O2)c(=O)[nH]c1=O [THYMIDINE MONOPHOSPHATE] | – | – | – | – | – | – | pKa [15]: 6.5
14 | Nc1nc(O)c2ncn(CCCC(F)(F)P(=O)(O)O)c2n1 | 5.52 | > 100 | 100 (≈ 309 µM) | > 100 | – | – | –
15 | Nc1nc(O)c2ncn(CCCCP(=O)(O)O)c2n1 | 7.08 | – | 100 (≈ 348 µM) | > 100 | – | – | IC50 (Human alphaherpesvirus 2 [12]): > 100 µg/mL
